The list is not random: actives were taken first. Their share in the collection is about 2.9%.
OX1R antag-1: human HCRTR1 antagonism; inhibition, % at 5 µM; CHO/OX1R cells, Fluo-8 calcium fluorescence, orexin A; AID 434989; 330,000 compounds, 0.43% hits;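 active = inhibition above its plate's threshold, mean inhibition of all tested compounds on the plate plus 3 SD, cut at about 37% in these data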;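 also: 0% = orexin A challenge wells and 100% = SB-334867-A antagonist wells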
Target sequence (O43613 whole entry, looked up): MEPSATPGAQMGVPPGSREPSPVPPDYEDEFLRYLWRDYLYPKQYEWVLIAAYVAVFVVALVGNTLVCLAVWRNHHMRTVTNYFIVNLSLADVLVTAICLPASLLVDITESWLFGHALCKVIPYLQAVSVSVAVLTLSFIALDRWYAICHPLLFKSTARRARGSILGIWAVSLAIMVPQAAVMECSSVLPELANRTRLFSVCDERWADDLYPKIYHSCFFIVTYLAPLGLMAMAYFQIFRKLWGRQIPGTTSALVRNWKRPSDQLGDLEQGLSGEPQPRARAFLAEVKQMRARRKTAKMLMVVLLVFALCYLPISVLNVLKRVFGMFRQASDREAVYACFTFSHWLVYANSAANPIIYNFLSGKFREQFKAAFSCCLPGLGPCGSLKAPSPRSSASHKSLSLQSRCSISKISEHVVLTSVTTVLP
CHO-K1 Ca antag: nonselective inhibitor or artifact in parental CHO-K1 cells. ATP-induced calcium, Fluo-8 fluorescence. inhibition, % at 3 µM. 360,000 compounds, 0.6% hits. AID 602250;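 active = inhibition above a per-plate cutoff, the plate's mean sample inhibition plus 3 SD, cut at about 24% in these data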;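 also: 0% = DMSO plus EC80 ATP and 100% = DMSO alone without ATP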
CHO parental Ca: signal in parental CHO cells, OX1R antagonist counter-screen. 330,000 compounds, 0.63% hits. inhibition, % at 5.6 µM. parental CHO-K1, ATP-induced calcium, Fluo-8 fluorescence. AID 463079;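 active = inhibition above that plate's mean sample inhibition plus 3 SD, cut at about 26% in these data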;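 also: 0% = ATP-challenged DMSO wells and 100% = DMSO wells without ATP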
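Test system: untransfected parental CHO cell line; also added: ATP stimulus; dosing: 5.6 µM, single dose; signal: calcium-sensitive Fluo-8 fluorescence; measure: percent inhibition of ATP-evoked calcium rise, normalized to controls; benchmarks: low control ATP plus DMSO, high control DMSO only; replication: one well per compound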
M1 PAM parental: nonselective activator or artifact in parental CHO-K1 calcium assay; ATP EC20, Fluo-8 calcium fluorescence; 0% at ATP EC20, 100% at ATP max; activation, % at 3 µM; 360,000 compounds, 0.02% hits;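 active = activation above the run cutoff, the mean activation of all test compounds plus 3 SD, cut at about 40% in these data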;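 also: peak over basal fluorescence ratio in a 140 s read after ATP addition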
OX1R antag-2: antagonists of human orexin 1 receptor (OX1R); O43613; OX1R-expressing cells, FRET antagonist read-out; inhibition, % at 6.6 µM; 330,000 compounds, 1.8% hits; in the data active = inhibition mostly above about 38%, no sharp cut-off; inactive = mostly below about 40%;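 also: 0% = agonist challenge alone and 100% = reference antagonist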
M1 ag parental: counter-screen for M1 agonists: effect in parental CHO-K1 cells; Fluo-8 calcium fluorescence; scaled to maximal ATP response, vehicle zero; activation, % at 3 µM; 360,000 compounds, 0.48% hits; in the data active = activation above about 15%;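 also: untransfected CHO-K1 host cells lacking M1 receptor as counterscreen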
Starred values were filed as active, the others as inactive; x = not tested or not shown.

SMILES	OX1R antag-1	CHO-K1 Ca antag	CHO parental Ca	M1 PAM parental	OX1R antag-2	M1 ag parental
CSc1ncccc1C(=O)NC1CCCc2c1cnn2-c1ccc(C)c(C)c1 (stereo not drawn)	-24.2	-7.5	-11.2	-16.6	12.3	4.1
COCCn1c(SCC(=O)NNC(=O)Cc2ccccc2)nc2ccccc2c1=O	-10.3	24.5*	-10.1	-6.5	9.2	-0.2
COc1cc(/C=C/c2nc3ccccc3c(=O)[nH]2)cc(OC)c1OC	-15.6	-15.5	-15.4	-6.2	7.4	0.9
O=C(O)COc1ccc(/C=N/NC(=O)C(O)(c2ccccc2)c2ccccc2)cc1	-2.5	-13.0	17.2	4.2	-7.0	0.5
O=C(CN1C(=O)C2C3CC(C(Br)C3Br)C2C1=O)Nc1ccc(C(=O)O)cc1 (stereo not drawn)	11.8	-9.8	6.1	6.5	6.3	0.8
COC(=O)/C=C\C(C#N)(C#N)N=Cc1ccc(OC)cc1	x	8.7	x	-14.1	x	-0.3
O=C(NCCCO)/C(=C/c1ccc(-c2cccc([N+](=O)[O-])c2)o1)NC(=O)c1ccccc1	-13.5	-3.3	-6.8	3.3	50.6*	0.9
Cc1cc2c(NC(=O)Nc3ccc(C(F)(F)F)cc3)cccc2nn1	-13.6	31.7*	-21.3	-26.1	10.9	4.6
CCCN(CCC)CC(O)CN(c1ccccc1)S(=O)(=O)c1ccc(C)cc1 (stereo not drawn)	-38.8	-1.4	-13.0	0.1	11.4	-0.1
CCc1ccc([C@@H]2CC(=O)[C@@H]3CN(S(=O)(=O)c4ccc(Cl)cc4)[C@H](c4ccc(C)cc4)C[C@@H]3N2S(=O)(=O)c2ccc(C)cc2)cc1	x	11.9	x	8.7	x	0.9
COc1ccc(CC2(CO)CCN(CC3=Cc4cc(Cl)ccc4OC3)CC2)cc1	43.1*	22.5	63.7*	7.5	70.4	7.5
COc1ccc(CCNC(=S)N2CCN(S(=O)(=O)c3ccc(C)cc3)CC2)cc1	-13.4	-1.4	11.8	-19.6	15.7	1.3
O=C(COC(=O)[C@@H]1CCCN1C(=O)c1cccs1)Nc1ccc(F)cc1[N+](=O)[O-]	-19.3	-13.2	-24.0	17.4	63.9*	1.8
O=C(N/N=C\c1c(O)ccc2ccccc12)c1cncc(Br)c1	63.4*	6.4	67.4*	-11.3	72.6*	39.4*
CCN1CCN(Cc2nc3ccc([N+](=O)[O-])cc3c(=O)n2-c2ccc(OC)cc2OC)CC1	0.8	-11.3	-14.6	1.3	34.2*	1.5
Cc1ccc(S(=O)(=O)C(c2ccccc2)c2c(C)noc2C)cc1 (stereo not drawn)	-7.7	1.3	-11.4	5.0	15.0	0.0
Brc1ccc(C2=CC(c3cccs3)n3ncnc3N2)cc1 (stereo not drawn)	32.9	2.0	41.3*	-9.9	30.7	33.0*
CCOC(=O)c1cn(Cc2ccccc2)c(C(=O)OC(C)(C)C)c1O	-28.3	0.2	-24.4	-18.5	29.8	44.1*
Cc1ccc(C(=O)Oc2ccccc2N2CCOCC2)cc1	-0.3	-4.2	-19.4	7.6	2.7	19.7*
CCc1nnc(NC(=O)C2CCCN2C(=O)Nc2ccc(C)cc2)s1 (stereo not drawn)	-18.4	-9.7	-3.6	4.4	21.8	2.1
COc1ccc(-c2cc3c(c4c2ccn4C)C2CCC3O2)cc1OC (stereo not drawn)	x	2.4	x	14.4	x	-0.1
CN(CC(=O)Nc1c(Cl)cccc1Cl)C(=O)c1ccccc1-c1nc2ccccc2s1	-45.1	-9.9	-32.9	-13.0	38.0	1.9
CCCn1c(N)c(C(=O)NS(=O)(=O)c2ccc(C)cc2)c(=O)n(C)c1=O	0.7	6.4	-7.7	2.5	17.3	16.6*
CC(C)C(=O)N(c1ccc2oc(=O)sc2c1)S(=O)(=O)c1cccs1	-1.9	-3.1	-5.6	9.9	16.1	0.4
COc1ccc(NC(=S)NCCSc2ccc(Cl)cc2)c(OC)c1	-14.8	23.8*	-16.4	-2.0	19.9	0.1
SMILES	OX1R antag-1	CHO-K1 Ca antag	CHO parental Ca	M1 PAM parental	OX1R antag-2	M1 ag parental
Nc1ccccc1-c1nc2ccccc2s1	-18.0	-10.4	-22.1	15.1	20.9	0.7
CCc1nnc(NC(=O)C2CCCN2C(=O)Nc2ccccc2)s1 (stereo not drawn)	-4.1	-0.8	3.7	14.4	6.5	20.5*
CC(C)C[C@H](NC(=O)c1nc[nH]c1C(=O)NC1CCN(C(=O)OC(C)(C)C)CC1)C(=O)OCc1ccccc1	-16.7	-22.1	33.8*	15.6	25.9	1.1
CCOc1ccc(N/C(N)=N/c2nc(C)cc(C)n2)cc1	57.6*	8.2	49.1*	-4.0	-0.1	16.5*
Cc1cc(C)nc(/N=C(\N)Nc2ccc(-c3ccccc3)cc2)n1	2.0	10.4	24.3	-15.6	14.9	26.7*
COc1ccc(C(=O)NCCCNc2nc3cc(C)cc(C)c3cc2C#N)cc1	x	-7.4	x	0.4	x	0.8
NC(=O)c1ccc(SCC(=O)OCC(=O)NC2CCCCCCC2)c([N+](=O)[O-])c1	-16.8	-20.3	-17.2	7.1	29.9*	2.0
N=c1c(C(=O)NC2CCCC2)cc2c(=O)n3ccccc3nc2n1CC1CCCO1 (stereo not drawn)	-0.3	-6.3	-15.2	-0.6	50.1*	0.5
CCOC(=O)CC1C(=O)NCCN1c1nc2ccc(C)cn2c(=O)c1/C=C1\SC(=S)N(CC(C)C)C1=O (stereo not drawn)	49.4*	-7.3	27.1*	10.1	16.8	5.0
Cc1ccc(NC(=O)C(=O)NCC2CCCN2S(=O)(=O)c2cccs2)cc1C (stereo not drawn)	-13.0	-5.5	10.1	28.6	9.0	6.0
CSc1ccc(S(=O)(=O)NCC(=O)OCC(=O)NCc2ccco2)cc1[N+](=O)[O-]	-8.8	15.2	1.9	-25.8	43.5	-0.1
Cc1cccc(C)c1OCC(=O)Nc1cccc(S(=O)(=O)N2CCCCCC2)c1	x	-4.9	x	-2.6	x	1.8
CSc1ccccc1NC(=O)c1cc(-c2cccs2)on1	-9.6	-4.7	-7.5	2.9	54.1*	0.4
CCN(CC)c1ccc(/C=C/c2cc(-c3ccccc3)c3ccccc3n2)cc1	4.6	10.7	38.2*	-2.0	5.8	8.8
COc1ccccc1Nc1nc(-c2cccnc2)cs1	-27.3	-15.2	-18.7	13.6	38.2*	-1.1
O=C(NNC(=O)c1ccc2[nH]c(=O)c(=O)[nH]c2c1)c1cccc(Br)c1	-5.8	-14.1	-7.6	15.6	1.6	-0.1
Cc1ccc(C)c(OCC(=O)Nc2ccc3c(c2)OCO3)c1	-25.8	-10.2	-21.5	24.6	0.6	3.6
Cc1ccc(CN(C)C(=O)COC(=O)CSc2ccc(C(N)=O)cc2[N+](=O)[O-])cc1	-24.5	-7.2	-9.8	-6.5	57.7*	1.5
CCN(CC)CC#CCC(O)(c1ccccc1)C1CCCCC1 (stereo not drawn)	-14.8	18.8	-19.8	-6.0	-9.3	16.1*
COC(=O)c1ccc(NC(=O)c2nc(S(=O)(=O)Cc3cccc(C)c3)ncc2Cl)cc1	45.2	-1.4	28.0	-0.8	20.8	0.4
Cc1nn(Cc2ccc(Cl)c(Cl)c2)c(C)c1NC(=O)c1cc(CC(C)C)on1	-26.8	1.9	32.9*	8.1	17.1	5.8
O=C(CN1CCN(Cc2ccccc2Cl)CC1)N/N=C/C=C\c1ccccc1[N+](=O)[O-]	-28.7	9.1	-17.6	-9.2	8.7	1.7
